We go through 13 compounds from ChEMBL document CHEMBL3400073, “Design, synthesis and biological evaluation of new hybrid anticonvulsants derived from N-benzyl-2-(2,5-dioxopyrrolidin-1-yl)propanamide and 2-(2,5-dioxopyrrolidin-1-yl)butanamide derivatives” (Bioorg Med Chem, 2015).

A short description of data set [1]: Neurological toxicity in intraperitoneally dosed Albino Swiss CD1 mouse by rotarod test. In kind it is organism-based. To be noted: in vivo, ip. In short, it runs like this: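 Mice trained on the rotarod were given various ip doses, four groups in all, and tested at 10 rpm. Failure to stay on the rod for at least 1 min indicated neurotoxicity.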
In general terms: Falling from the rotarod earlier than controls is read as motor impairment.

Data set [2] deals with Mus musculus. Description: Neurological toxicity in Albino Swiss CD1 mouse at 100 mg/kg, ip after 2 hrs by rotarod test. Set-up: dose 100 mg/kg, route intraperitoneal. The following applies: in vivo. In kind it is organism-based. In short, it runs like this:
(§1)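 Mice were trained on a 2 cm rod for 3 min, with unlimited trials, at least 24 h before testing. Each was then dosed ip at 100 mg/kg and tested at 10 rpm 0.5 h or 2 h later, in groups of 4. Failure to stay on the rod for at least 1 min indicated neurotoxicity.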

The test system of data set [3] is Mus musculus. Description: Anticonvulsant activity in Albino Swiss CD1 mouse at 100 mg/kg, ip after 2 hrs by maximal electroshock test. On the set-up: dose 100 mg/kg. In kind it is functional, organism-based. In short, it runs like this: (§2)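 Male CD-1 mice, 16–26 g, in groups of 4, each mouse used once, were given 100 mg/kg ip (0.1 mL/10 g, methylcellulose vehicle). MES used 25 mA, 500 V, 50 Hz delivered by ear electrodes for 0.2 s, and absence of hindlimb tonic extension counted as protection. In scPTZ, mice without clonic convulsions over 30 min of observation counted as protected. Both tests were run 0.5 h or 2 h after dosing.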

Data set [4] relates to Mus musculus. Description: Anticonvulsant activity in intraperitoneally dosed Albino Swiss CD1 mouse after 0.5 hrs by maximal electroshock test. In kind it is functional. An outline of the steps:
(§3)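 Male CD-1 mice were dosed ip (0.1 mL/10 g, methylcellulose vehicle), at least four dose groups of 6 mice each. Protection in MES meant no hindlimb tonic extension after a 25 mA, 50 Hz, 0.2 s ear-electrode shock. Protection in scPTZ meant no clonus over 30 min.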

Data set [5] concerns Mus musculus. Kind of data set: Neurological toxicity in Albino Swiss CD1 mouse at 100 mg/kg, ip after 0.5 hrs by rotarod test. In kind it is organism-based. Set-up: dose 100 mg/kg, route intraperitoneal. The following applies: in vivo. In short, it runs like this: as §1
Data set [6] relates to Mus musculus. Description: Protective index, ratio of neurotoxic TD50 in Albino Swiss CD1 mouse by rotarod test to anticonvulsant ED50 in Albino Swiss CD1 mouse by subcutaneous pentylenetetrazole test. An outline of the steps:
(§4)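 The protective index is the rotarod TD50 divided by the MES or scPTZ ED50. Each value came from ip dosing in male CD-1 mice with probit analysis, and the reference drugs were tested under the same conditions.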

Data set [7] concerns Mus musculus. Kind of data set: Anticonvulsant activity in intraperitoneally dosed Albino Swiss CD1 mouse after 0.5 hrs by subcutaneous pentylenetetrazole test. It is filed as functional. In short, it runs like this:
as §3

Data set [8] deals with Mus musculus. Description: Anticonvulsant activity in intraperitoneally dosed Albino Swiss CD1 mouse assessed as time to peak effect by maximal electroshock test. In kind it is functional.
The test system of data set [9] is Mus musculus. Description: Anticonvulsant activity in intraperitoneally dosed Albino Swiss CD1 mouse by maximal electroshock test. In kind it is functional. To be noted: Albino Swiss CD1, ip. In short, it runs like this:
as §3

The test system of data set [10] is Mus musculus. Kind of data set: Anticonvulsant activity in intraperitoneally dosed Albino Swiss CD1 mouse by subcutaneous pentylenetetrazole test. It is filed as functional. In short, it runs like this:
as §3

The test system of data set [11] is Mus musculus. Kind of data set: Anticonvulsant activity in Albino Swiss CD1 mouse at 100 mg/kg, ip after 2 hrs by subcutaneous pentylenetetrazole test. In kind it is functional, organism-based. Set-up: dose 100 mg/kg. In short, it runs like this: as §2
The subject of data set [12] is Mus musculus. Kind of data set: Anticonvulsant activity in intraperitoneally dosed Albino Swiss CD1 mouse assessed as time to peak effect after 2 hrs by subcutaneous pentylenetetrazole test. In kind it is functional.
For data set [13], the species on record is Mus musculus. Kind of data set: Protective index, ratio of neurotoxic TD50 in Albino Swiss CD1 mouse by rotarod test to anticonvulsant ED50 in Albino Swiss CD1 mouse by maximal electroshock test. In short, it runs like this:
as §4

For data set [14], the system named is Mus musculus. Description: Anticonvulsant activity in intraperitoneally dosed Albino Swiss CD1 mouse after 2 hrs by subcutaneous pentylenetetrazole test. It is filed as functional. In short, it runs like this: as §3
The subject of data set [15] is Mus musculus. Kind of data set: Anticonvulsant activity in Albino Swiss CD1 mouse at 100 mg/kg, ip after 0.5 hrs by maximal electroshock test. In kind it is functional, organism-based. On the set-up: dose 100 mg/kg. In short, it runs like this:
as §2

In data set [16] the test system is Mus musculus. Kind of data set: Anticonvulsant activity in Albino Swiss CD1 mouse at 100 mg/kg, ip after 0.5 hrs by subcutaneous pentylenetetrazole test. It is filed as functional, organism-based. On the set-up: dose 100 mg/kg. An outline of the steps: as §2

Calls of active or inactive are those of the source. The calls are words filed in the database; no cut-off is given here.

Turning to `CCC(C(=O)NCc1ccc(C(F)(F)F)cc1)N1C(=O)CCC1=O` (racemic), the TD50 in data set [1] came to 112 mg/kg. For the same compound, the Activity result in data set [2] and in data set [5] was “Non-toxic” throughout. Also, the outcome in data set [3] and in data set [11] was inactive. Also, the MED50 in [4] and in data set [7] was 100 mg/kg throughout. Moreover, the results for the “Ratio TD50/ED50” value in [6] and in data set [13] were 1.4 and 1.62, respectively. Moreover, the Time in data set [8] and in data set [12] was 0.5 h each time. In addition, the ED50 is 69.4 mg/kg in data set [9] and 80.4 mg/kg in [10].
As for `CC(C(=O)NCc1ccccc1)N1C(=O)CCC1=O` (racemic), the Activity entry in data set [2] and in data set [5] was “Non-toxic” throughout. The outcome in data set [3] and in data set [11] was inactive. For the same compound, the MED50 in data set [4] and in [7] was 100 mg/kg in each case. The Time in data set [8] and in data set [12] was 0.5 h throughout.
In [1], `CC1CC(=O)N(C(C)C(=O)NCc2ccccc2)C1=O` (racemic) yielded a TD50 of 355 mg/kg. Also, the Activity result in data set [2] and in [5] was “Non-toxic” throughout. Further, the outcome in [3] and in [11] was inactive. Besides, the MED50 in [4] and in data set [7] was 100 mg/kg each time. For the same compound, the “Ratio TD50/ED50” value came out at 4.54 in [6] and 3.34 in data set [13]. Also, the Time in [8] and in [12] was 0.5 h in each case. Besides, the ED50 was 106 mg/kg in data set [9] and 78.3 mg/kg in data set [10].
As for `CC(C(=O)NCc1ccc(Cl)cc1)N1C(=O)CCC1=O` (racemic), in data set [1], the TD50 turned out to be 228 mg/kg. For the same compound, the Activity result in data set [2] and in data set [5] was “Non-toxic” throughout. Also, the result in data set [3] and in data set [11] was inactive. The MED50 in [4] and in data set [7] was 100 mg/kg each time. Also, the “Ratio TD50/ED50” value turned out to be 5.23 in data set [6] and 2.48 in data set [13]. The Time in [8] and in data set [12] was 0.5 h each time. Moreover, the 50% effective dose (ED50) in [9] was determined as 91.8 mg/kg; in data set [10], 43.6 mg/kg.
The compound `CCC(C(=O)NCc1ccc(Cl)cc1)N1C(=O)CCC1=O` (racemic) had a TD50 in data set [1] of 174 mg/kg. For the same compound, the Activity entry in data set [2] and in data set [5] was “Non-toxic” in each case. Moreover, in data set [3], the result was inactive. Moreover, the MED50 in data set [4], in [7] and in [14] was 100 mg/kg throughout. Also, the “Ratio TD50/ED50” value in data set [6] was 3.43; in data set [13], 1.83. The Time in data set [8] and in [12] was 0.5 h throughout. In addition, the ED50 stood at 95.3 mg/kg in data set [9] and 50.8 mg/kg in [10].
`CCC(C(=O)NCc1ccccc1Cl)N1C(=O)CCC1=O` (racemic) came in with a TD50 in data set [1] of 418 mg/kg. The Activity result in data set [2] and in [5] was “Non-toxic” in each case. For the same compound, the outcome in data set [3] was inactive. Besides, the MED50 in [4], in data set [7] and in data set [14] was 100 mg/kg in each case. Further, the “Ratio TD50/ED50” value in [6] is reported as 5.47; in data set [13], 3.7. Also, the Time in data set [8] and in data set [12] was 0.5 h throughout. The ED50 came to 113 mg/kg in [9] and 76.4 mg/kg in data set [10].
With `CCC(C(=O)NCc1ccc(F)cc1)N1C(=O)CCC1=O` (racemic), the TD50 in data set [1] was 268 mg/kg. Moreover, the Activity entry in [2] and in data set [5] was “Non-toxic” in each case. Besides, the result in data set [3], in data set [15] and in [11] was inactive. In addition, the “Ratio TD50/ED50” value in [6] turned out to be 3.22. Besides, in data set [7], the MED50 came out at 100 mg/kg. The Time in data set [8] and in [12] was 0.5 h each time. The same compound registered an ED50 in data set [10] of 83.4 mg/kg.
For `CCC(C(=O)NCc1cccc(C(F)(F)F)c1)N1C(=O)CCC1=O` (racemic), in data set [1], the TD50 is 163 mg/kg. In addition, the Activity entry in [2] and in data set [5] was “Non-toxic” in each case. In addition, the outcome in [3], in [15] and in data set [11] was inactive. Besides, the “Ratio TD50/ED50” value in [6] turned out to be 2.12. Moreover, in [7], the MED50 was 100 mg/kg. In addition, the Time in data set [8] and in data set [12] was 0.5 h in each case. In [10], this compound showed an ED50 of 77.4 mg/kg.
For `CCC(C(=O)NCc1cccc(Cl)c1)N1C(=O)CCC1=O` (racemic), in [1], the TD50 was determined as 180 mg/kg. In addition, the Activity entry in data set [2] and in data set [5] was “Non-toxic” throughout. Also, the outcome in data set [3] and in data set [11] was inactive. Further, the MED50 in data set [4] and in data set [7] was 100 mg/kg throughout. Moreover, the entries for the “Ratio TD50/ED50” value in data set [6] and in [13] were 2.28 and 1.12, respectively. In addition, the Time in data set [8] and in data set [12] was 0.5 h each time. The ED50 in data set [9] turned out to be 96.5 mg/kg; in data set [10] it was 78.8 mg/kg.
As for `CCC(C(=O)NCc1ccccc1C(F)(F)F)N1C(=O)CCC1=O` (racemic), the Activity result in data set [2] and in data set [5] was “Non-toxic” throughout. In addition, the outcome in data set [3], in data set [15] and in data set [16] was inactive. Further, the Time in data set [8] and in [12] was 0.5 h each time. The MED50 in data set [14] is 100 mg/kg. The ED50 in [9] was greater than 150 mg/kg.
In data set [1], `CCC(C(=O)NCc1ccccc1)N1C(=O)CCC1=O` (racemic) came in with a TD50 of 312 mg/kg. Also, the Activity result in data set [2] and in [5] was “Non-toxic” in each case. Besides, the outcome in data set [3] and in data set [11] was inactive. The MED50 in [4] and in data set [7] was 100 mg/kg throughout. Moreover, the “Ratio TD50/ED50” value came to 3.46 in data set [6] and 4.26 in data set [13]. Besides, the Time in data set [8] and in data set [12] was 0.5 h throughout. Further, the values for the ED50 in [9] and in data set [10] were 73.3 mg/kg and 90.3 mg/kg, respectively.
For the compound `CC(C(=O)NCc1ccc(C(F)(F)F)cc1)N1C(=O)CCC1=O` (racemic), the TD50 in [1] amounted to 143 mg/kg. The Activity entry in data set [2] and in [5] was “Non-toxic” each time. Moreover, the outcome in data set [3] and in data set [16] was inactive. Moreover, the MED50 in data set [4] and in data set [14] was 100 mg/kg in each case. The entries for the “Ratio TD50/ED50” value in data set [6] and in [13] were 2.62 and 1.78, respectively. The Time in data set [8] is 0.5 h; in data set [12] it was 2 h. Moreover, the median effective dose (ED50) in data set [9] was found to be 80 mg/kg; in data set [10], 54.5 mg/kg.
`CCC(C(=O)NCc1ccccc1F)N1C(=O)CCC1=O` (racemic) showed a TD50 in data set [1] of 346 mg/kg. For the same compound, the Activity entry in data set [2] and in data set [5] was “Non-toxic” in each case. For the same compound, the result in data set [3] and in [15] was inactive. In addition, the “Ratio TD50/ED50” value in data set [6] is recorded as 5.27. The MED50 in data set [7] and in [14] was 100 mg/kg each time. The Time in data set [8] and in [12] was 0.5 h throughout. Further, in data set [10], the 50% effect level (ED50) was put at a dose of 65.7 mg/kg.

A word on the TD50: it is the 50% point of the dose-response relation for the toxic effect studied. A high value points to harm only at a large dose. Broadly, the ED50 is the dose that gives a 50% effect, or the effect in half of the subjects. High values mean weaker potency, low ones greater potency.
